In ChEMBL document CHEMBL1140735, “Structure-activity relationships of C6-uridine derivatives targeting plasmodia orotidine monophosphate decarboxylase” (J Med Chem, 2008):

Key:
CHO = test: Cytotoxicity against CHO cells; assay type: cell-based; conditions: Cricetulus griseus
Method in brief: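 CHO cells in RPMI 1640 with 10% fetal calf serum, 25 mM HEPES and gentamicin were grown to 50% confluency. Compounds from 10 mg/mL DMSO stocks were added as a serial dilution series, with DMSO-only controls. After 48 h, MTT was added for 1 h and formazan dissolved in DMSO. Absorbance at 650 nm; IC50 by nonlinear regression of dose–response.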

Plasmodium falciparum [1] = test: Antimalarial activity against Plasmodium falciparum 3D7; assay type: functional, organism-based
Method in brief: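 Parasites grown in human O+ erythrocytes in RPMI 1640 with 10% human serum and 50 µM hypoxanthine. Compounds from 10 mg/mL DMSO stocks were serially 2-fold diluted and added to culture at 2% hematocrit and 2% parasitemia. Incubation was 48 h at 37 °C under 95% N2/3% CO2/2% O2.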

Plasmodium falciparum [2] = tested on: Plasmodium falciparum
[3] = tested on: Methanothermobacter thermautotrophicus
[4] = Inhibition of Plasmodium falciparum ODCase
[5] = Inhibition of Methanobacterium thermoautotrophicum ODCase; parameters: species or system Methanothermobacter thermautotrophicus
[6] = Inhibition of Plasmodium vivax ODCase
Method in brief: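 Calorimetric assay of P. vivax ODCase: enzyme (50 or 70 nM) was mixed with inhibitor (40–250 µM) in 50 mM Tris with 1 mM DTT, and activity was started by a single OMP injection to a final 12 µM. Competitive Ki was determined. For time-dependent inactivation, 50 µM enzyme was incubated at 25 °C in Tris pH 8.0 with 37.5–75 mM inhibitor for 1–48 h, then diluted 1000-fold and assayed.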

[7] = Stability assessed as half life of hydrolysis; assay type: physicochemical

IC50 (Plasmodium falciparum [1]) | Structure (SMILES) | IC50 (CHO) | other results
– | [N-]=[N+]=Nc1cc(=O)[nH]c(=O)n1[C@@H]1O[C@H](COP(=O)(O)O)[C@@H](O)[C@H]1O | – | KI (Plasmodium falciparum [2]): 7.3 µM; Kinact (Plasmodium falciparum [2]): 0.35 h⁻¹; KI [3]: 0.63 µM; Kinact [3]: 61.2 h⁻¹; Ki [4]: 2 µM; Ki [5]: 0.19 µM
> 1500 µM | Nc1cc(=O)[nH]c(=O)n1[C@@H]1O[C@H](CO)[C@@H](O)[C@H]1O | > 1500 µM | –
446 µM | N#Cc1cc(=O)[nH]c(=O)n1[C@@H]1O[C@H](CO)[C@@H](O)[C@H]1O | > 1500 µM | –
– | Cc1cc(=O)[nH]c(=O)n1[C@@H]1O[C@H](COP(=O)(O)O)[C@@H](O)[C@H]1O | – | Ki [4]: 34.1 µM; Ki [6]: 22.4 µM
31.7 µM | CN(C)c1cc(=O)[nH]c(=O)n1[C@@H]1O[C@H](CO)[C@@H](O)[C@H]1O | 68.3 µM | –
1230 µM | [N-]=[N+]=Nc1cc(=O)[nH]c(=O)n1[C@@H]1O[C@H](CO)[C@@H](O)[C@H]1O | > 1500 µM | –
– | N#Cc1cc(=O)[nH]c(=O)n1[C@@H]1O[C@H](COP(=O)(O)O)[C@@H](O)[C@H]1O | – | half-life [7]: 5 h; Ki [6]: 62 µM
530 µM | Cc1cc(=O)[nH]c(=O)n1[C@@H]1O[C@H](CO)[C@@H](O)[C@H]1O | > 1160 µM | –
28.5 µM | CNc1cc(=O)[nH]c(=O)n1[C@@H]1O[C@H](CO)[C@@H](O)[C@H]1O | 71.9 µM | –

Structure (SMILES) | IC50 (Plasmodium falciparum [1]) | IC50 (CHO) | other results
O=c1cc(I)n([C@@H]2O[C@H](CO)[C@@H](O)[C@H]2O)c(=O)[nH]1 | 6.2 µM | 366 µM | –
